Activity calls are given as the source filed them. No cut-off for these calls is given here.
How the values were obtained:
Leishmania donovani [1] = test: Antiamastigote activity against Leishmania donovani MHOM/IN/80/Dd8 amastigotes infected in mouse macrophage at 40 uM after 72 hrs by luciferase reporter gene assay; format: functional, organism-based
Leishmania donovani [2] = test: Antipromastigote activity against Leishmania donovani MHOM/IN/80/Dd8 promastigotes assessed as luciferase activity of viable cells at 20 uM after 72 hrs by luminometry; format: functional; settings: MHOM/IN/80/Dd8, 72 h
How it was run: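 Late-log luciferase-transfected promastigotes were seeded at 5 × 10⁵ per well in medium 199 with parallel DMSO dilutions as controls. After incubation, a suspension aliquot was mixed 1:1 with Steady Glo reagent and luminescence read as RLU. Percentage inhibition = (N − n) × 100/N, where N is mean control RLU and n is mean treated RLU.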

Leishmania donovani [3] = test: Antiamastigote activity against Leishmania donovani MHOM/IN/80/Dd8 amastigotes infected in mouse macrophage after 72 hrs by luciferase reporter gene assay; format: functional, organism-based; settings: MHOM/IN/80/Dd8, 72 h
How it was run: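 Mouse J-774A.1 macrophages were seeded at 4 × 10⁴ cells/well in RPMI-1640 with 10% foetal calf serum, 37 °C, CO₂, for 24 h. They were then infected with stationary-phase luciferase-expressing promastigotes at 4 × 10⁵/well. Compounds were added in dilutions starting from 40 and incubated 72 h at 37 °C. Medium was replaced by PBS plus Steady Glo, luminescence read as RLU, and IC50 fitted by four-parameter Hill regression.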

[4] = Cytotoxicity against mouse J774A1 cells assessed as cell viability after 72 hrs by MTT assay; format: cell-based, J774.A1
[5] = Selectivity index, ratio of CC50 for mouse J774A.1 cells to IC50 for Leishmania donovani MHOM/IN/80/Dd8 amastigotes; format: functional

Row | SMILES | inhibition (Leishmania donovani [1]) | IC50 (Leishmania donovani [3]) | inhibition at 20 µM (Leishmania donovani [2]) | CC50 at 72 h [4] | Selectivity Index [5]
1 | Clc1ccc(COC(CCn2cncn2)c2cccs2)c(Cl)c1 (centres undefined) | inactive | – | 97.1% | – | –
2 | Clc1ccc(COC(CCn2ccnc2)c2ccco2)c(Cl)c1 (centres undefined) | – | 5.15 µM | 91.8% | 56.2 µM | 10.9
3 | Fc1ccc(F)c(COC(CCn2cncn2)c2ccco2)c1 (centres undefined) | inactive | – | 98.5% | – | –
4 | Clc1ccc(COC(CCn2cncn2)c2ccco2)c(Cl)c1 (centres undefined) | inactive | – | 97.8% | – | –
5 | Clc1ccc(Cl)c(COC(CCn2ccnc2)c2cccs2)c1 (centres undefined) | – | 6.75 µM | 85.9% | 18 µM | 2.66
6 | Fc1ccc(F)c(COC(CCn2ccnc2)c2cccs2)c1 (centres undefined) | – | 7.35 µM | 86.8% | 15.1 µM | 2.05
7 | Clc1ccc(COC(CCn2ccnc2)c2cccs2)c(Cl)c1 (centres undefined) | – | 5.26 µM | 87.8% | 29.7 µM | 5.65
8 | Fc1ccc(COC(CCn2ccnc2)c2ccco2)c(F)c1 (centres undefined) | – | 4.2 µM | 95.5% | 28.8 µM | 6.86
9 | Fc1ccc(F)c(COC(CCn2cncn2)c2cccs2)c1 (centres undefined) | inactive | – | 94.8% | – | –
10 | Clc1cccc(COC(CCn2cncn2)c2cccs2)c1 (centres undefined) | – | 8.04 µM | 80.6% | 15.6 µM | 1.93
11 | Clc1ccc(COC(Cn2ccnc2)c2ccc(Cl)cc2Cl)c(Cl)c1 (centres undefined) [MICONAZOLE] | – | 6 µM | 100% | 9.93 µM | 1.66
12 | Fc1ccc(F)c(COC(CCn2ccnc2)c2ccco2)c1 (centres undefined) | – | 5.35 µM | 99% | 30.9 µM | 5.77
13 | CCCCCCCCCCCCCCCCOP(=O)([O-])OCC[N+](C)(C)C [MILTEFOSINE] | – | 13.4 µM | 99.9% | 3.23 µM | 0.24

Continued, in another order:

Row | inhibition (Leishmania donovani [1]) | IC50 (Leishmania donovani [3]) | SMILES | inhibition at 20 µM (Leishmania donovani [2]) | CC50 at 72 h [4] | Selectivity Index [5]
14 | – | 7.36 µM | Clc1cccc(COC(CCn2cncn2)c2ccco2)c1 (centres undefined) | 97.5% | 18.6 µM | 3.17
15 | inactive | – | Clc1ccc(Cl)c(COC(CCn2cncn2)c2cccs2)c1 (centres undefined) | 97.3% | – | –
16 | – | 9.39 µM | Clc1ccc(Cl)c(COC(CCn2cncn2)c2ccco2)c1 (centres undefined) | 94.5% | 28.9 µM | 3.08
17 | – | 5.14 µM | Clc1cccc(COC(CCn2ccnc2)c2cccs2)c1 (centres undefined) | 100% | 46 µM | 8.93
18 | – | 4.03 µM | Clc1ccc(Cl)c(COC(CCn2ccnc2)c2ccco2)c1 (centres undefined) | 96% | 37.6 µM | 7.15
19 | – | 3.04 µM | Clc1cccc(COC(CCn2ccnc2)c2ccco2)c1 (centres undefined) | 100% | 60.2 µM | 19.8
20 | inactive | – | Fc1ccc(COC(CCn2cncn2)c2ccco2)c(F)c1 (centres undefined) | 90.5% | – | –
21 | – | 7.81 µM | Fc1ccc(COC(CCn2ccnc2)c2cccs2)c(F)c1 (centres undefined) | 90.6% | 34.4 µM | 4.4
22 | inactive | – | Fc1ccc(COC(CCn2cncn2)c2cccs2)c(F)c1 (centres undefined) | 92% | – | –

Reference: ChEMBL document CHEMBL1772980, “Synthesis and evaluation of new furanyl and thiophenyl azoles as antileishmanial agents” (Eur J Med Chem, 2011)
